≈ marks a conversion by molar mass, not a printed value. Calls of active or inactive are those of the source. Unless noted, no cut-off for these calls is given here. Where only a bound is given, the exact number is not on record here.

In data set [1] the test system is Klebsiella pneumoniae. Description: Antibacterial activity against Klebsiella pneumoniae ATCC 13883 incubated for 24 hrs by serial broth microdilution method. It is filed as functional, organism-based. Summed up: (§1)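 Log-phase cultures from four colonies grown overnight at 37 °C, inoculated at ~5×10^5 cells/mL in cation-adjusted Mueller–Hinton broth with serially diluted compound. Grown 24 h at 37 °C, then OD600 read. MIC50/MIC90 are the concentrations giving 50%/90% growth inhibition relative to drug-free controls. Two independent experiments in duplicate.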

Data set [2] relates to Mycolicibacterium smegmatis. Nature of the data set: Antibacterial activity against Mycolicibacterium smegmatis MC2 155 incubated for 24 hrs by serial broth microdilution method. The settings on record: MC2 155, 24 h. It is filed as functional. Summed up: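 Growth read by OD600. MRSA in cation-adjusted Mueller–Hinton broth, M. smegmatis in complete 7H9. MIC50 and MIC90 are 50% and 90% growth inhibition versus drug-free controls. Two independent experiments, each in duplicate.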
In general terms: Broth dilution looks for growth in wells or tubes with falling amounts of substance.

Data set [3] relates to Mycobacterium tuberculosis. Description: Antibacterial activity against Mycobacterium tuberculosis ATCC 27294 incubated for 7 days by broth dilution method. It is filed as functional. The settings on record: ATCC 27294, 168 h. The method, boiled down: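 M. tuberculosis ATCC 27294 in complete 7H9 with 0.05% Tween 80, 0.5% glycerol and 10% ADC. Mid-log cells adjusted to OD600 0.1 and added 1:1 to 2-fold serial compound dilutions (highest 100 μM). Incubated 7 d at 37 °C with shaking at 80 rpm, then OD600 read. Isoniazid positive control. MIC50/MIC90 versus drug-free controls. Biological duplicates.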

The next data set deals with Pseudomonas aeruginosa. Description: Bactericidal activity against Pseudomonas aeruginosa PA14 assessed as reduction in CFU at 1 to 4 times MIC90 incubated for 24 hrs. It is filed as functional, organism-based.
The subject of another data set is Streptococcus pneumoniae. Description: Antibacterial activity against Streptococcus pneumoniae ATCC 49619 incubated for 24 hrs by serial broth microdilution method. It is filed as functional. Conditions: ATCC 49619, 24 h. The method, boiled down:
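Cultured in MH medium plus 3% defibrinated sheep blood at 37 °C, 5% CO2. Log-phase inoculum ~5×10^5 cells/mL was exposed to serial compound dilutions for 24 h. MIC50/MIC90 are relative to drug-free controls. Two independent experiments in duplicate.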

The next data set relates to Escherichia coli. Description: Antibacterial activity against Escherichia coli BW25113 incubated for 24 hrs by serial broth microdilution method. It is filed as functional, organism-based. Summed up: as §1
The subject of data set [4] is Klebsiella pneumoniae. Nature of the data set: Bactericidal activity against Klebsiella pneumoniae ATCC 13883 assessed as reduction in CFU at 1 to 4 times MIC90 incubated for 24 hrs. It is filed as functional, organism-based.
Data set [5] concerns Acinetobacter baumannii. Description: Antibacterial activity against Acinetobacter baumannii ATCC 17961 incubated for 24 hrs by serial broth microdilution method. It is filed as functional. The settings on record: ATCC 17961, 24 h. Summed up: as §1
For data set [6], the system named is Acinetobacter baumannii. Description: Bactericidal activity against Acinetobacter baumannii ATCC 17961 assessed as reduction in CFU at 1 to 4 times MIC90 incubated for 24 hrs. Conditions: ATCC 17961, 24 h, read-out: MBC99.9. The format is functional.
In another data set the test system is Erythrocyte. Description: Hemolytic activity in human RBC at 100 uM measured after 1 hr. The format is ADME, cell-based. The method, boiled down: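 Fresh human RBCs were PBS-washed and resuspended to OD600 24, then mixed 1:1 by volume with compound serially diluted in PBS. Incubated 1 h at 37 °C without shaking and centrifuged at 1000g for 15 min. Triton X-100 served as positive control. Run in triplicate.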

A further data set relates to Enterococcus faecalis. Description: Bactericidal activity against Enterococcus faecalis ATCC 51299 assessed as reduction in CFU at 1 to 4 times MIC90 incubated for 24 hrs. It is filed as functional, organism-based.
Data set [7] has as its target T1, tRNA (guanine-N(1)-)-methyltransferase (Pseudomonas aeruginosa (strain ATCC 15692 / DSM 22644 / CIP 104116 / JCM14847 / LMG 12228 / 1C / PRS 101 / PAO1)) (UniProt Q9HXQ1).
T1 sequence (whole entry): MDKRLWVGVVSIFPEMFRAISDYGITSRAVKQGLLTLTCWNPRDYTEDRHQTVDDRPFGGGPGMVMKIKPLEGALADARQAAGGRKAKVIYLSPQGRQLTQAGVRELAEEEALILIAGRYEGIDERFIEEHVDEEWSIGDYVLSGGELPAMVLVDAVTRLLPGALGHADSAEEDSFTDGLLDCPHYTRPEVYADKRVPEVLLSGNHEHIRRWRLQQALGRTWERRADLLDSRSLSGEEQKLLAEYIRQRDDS
Description: Binding affinity to Pseudomonas aeruginosa tRNA (guanine(37)-N1)-methyltransferase (Leu5 to Asp25 residues) expressed in Escherichia coli BL21 (DE3) Rosetta T1R cells assessed as dissociation rate constant by surface plasmon resonance assay. The method, boiled down:
(§2)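 SPR at 25 °C. His-tagged TrmD (50 μg/mL) captured on an anti-His antibody surface (about 2200 RU), with a blank reference cell. Buffer: 50 mM Tris-HCl pH 8, 150 mM NaCl, 1 mM MgCl2, 1 mM DTT, 0.05% Tween-20. Analyte in 2-fold dilutions, injected lowest to highest at 30 μL/min, 30 s contact, 240 s dissociation. KD from steady-state affinity fit.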
(In general: In SPR one partner is held on a chip, and binding of the other changes the refractive index at the surface.)

The target in data set [8] is T1, tRNA (guanine-N(1)-)-methyltransferase (Pseudomonas aeruginosa (strain ATCC 15692 / DSM 22644 / CIP 104116 / JCM14847 / LMG 12228 / 1C / PRS 101 / PAO1)). Description: Binding affinity to Pseudomonas aeruginosa tRNA (guanine(37)-N1)-methyltransferase (Leu5 to Asp25 residues) expressed in Escherichia coli BL21 (DE3) Rosetta T1R cells assessed as association rate constant by surface plasmon resonance assay. Summed up: as §2

Data set [9] deals with T2, tRNA (guanine-N(1)-)-methyltransferase (Pseudomonas aeruginosa (strain ATCC 15692 / DSM 22644 / CIP 104116 / JCM14847 / LMG 12228 / 1C / PRS 101 / PAO1), UniProt Q9HXQ1).
T2 sequence (Q9HXQ1 whole entry): T1 sequence (whole entry)
Nature of the data set: Inhibition of Pseudomonas aeruginosa tRNA (guanine(37)-N1)-methyltransferase (Leu5 to Asp25 residues) expressed in Escherichia coli BL21 Rosetta (DE3) assessed as reduction in S-adenosyl-L-homocysteine production preincubated for 15 mins followed by 15 uM of tRNALeu(CAG) substrate and SAM addition and measured after 45 mins by MTase-Glo assay. Summed up: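 tRNA competition: same MTase-Glo assay with 8 nM PaTrmD and 2 μM SAM, 15 min preincubation and 45 min reaction at 37 °C. tRNALeu(CAG) at 1.5, 4.5 or 15 μM. IC50 from dose–response curves, duplicate data points.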

Data set [10] has as its target T3, tRNA (guanine-N(1)-)-methyltransferase (Mycobacterium tuberculosis (strain ATCC 25618 / H37Rv), UniProt P9WFY7).
T3 sequence (P9WFY7 whole entry): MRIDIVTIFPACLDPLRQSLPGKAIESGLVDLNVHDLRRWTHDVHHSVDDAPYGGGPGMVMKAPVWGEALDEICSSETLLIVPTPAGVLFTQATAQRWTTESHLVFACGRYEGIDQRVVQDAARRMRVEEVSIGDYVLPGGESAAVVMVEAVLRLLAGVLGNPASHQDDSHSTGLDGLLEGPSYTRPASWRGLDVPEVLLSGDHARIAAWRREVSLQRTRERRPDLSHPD
Description: Binding affinity to full length Mycobacterium tuberculosis tRNA (guanine(37)-N1)-methyltransferase expressed in Escherichia coli BL21 (DE3) by surface plasmon resonance assay. Summed up:
as §2

Broadly, the MIC50 is the lowest concentration that inhibits either 50% of growth or 50% of the strains tested, depending on the study. Broadly, the MIC90 is an inhibitory concentration at the 90% level, which refers to growth in some studies and to a panel of isolates in others. As for `CCCCCCCCCCNCc1ccc(CNC(=O)c2csc3nc[nH]c(=O)c23)cc1`, the MIC50 entry in the data set on Klebsiella pneumoniae [1] and in the data set on Escherichia coli was “inactive” each time. In addition, the MIC90 result in the data set with Klebsiella pneumoniae [1] and in the data set with Escherichia coli was “inactive” in each case. Besides, the MIC50 in data set [2] is 13 µM (≈ 5.91 µg/mL); in data set [3], 22 µM (≈ 10 µg/mL); in the data set on Streptococcus pneumoniae, 34 µM (≈ 15.5 µg/mL); against Acinetobacter baumannii [5], > 100 µM. Moreover, the MIC90 was 18 µM (≈ 8.18 µg/mL) in data set [2], 43 µM (≈ 19.5 µg/mL) in data set [3], 56 µM (≈ 25.5 µg/mL) against Streptococcus pneumoniae and > 100 µM with Acinetobacter baumannii [5]. Besides, the MBC99.9 entry with Pseudomonas aeruginosa, with Klebsiella pneumoniae [4] and in the data set on Enterococcus faecalis was “inactive” each time. For the same compound, the MBC in the data set on Acinetobacter baumannii [6] was > 100 µM. The Activity entry in the data set with Erythrocyte is “Non-Toxic”.
As a reminder, the IC50 is the midpoint of a concentration-inhibition curve. As usually defined, the Kd is the free concentration of one partner at which half of the binding sites on the other are occupied at equilibrium, for simple one-to-one binding. Read a low Kd as a tighter complex. Regarding `CCCCCCCCNCc1ccc(CNC(=O)c2csc3nc[nH]c(=O)c23)cc1`, the MIC50 entry in the data set on Klebsiella pneumoniae [1] and in the data set with Escherichia coli was “inactive” each time. For the same compound, the MIC90 result in the data set with Klebsiella pneumoniae [1] and with Escherichia coli was “inactive” throughout. In addition, the MIC50 in [2] is 58 µM (≈ 24.7 µg/mL); in data set [3], 78 µM (≈ 33.3 µg/mL); against Streptococcus pneumoniae, 60 µM (≈ 25.6 µg/mL); against Acinetobacter baumannii [5] it was 62 µM (≈ 26.4 µg/mL). Moreover, in data set [7], the Kdiss is 0.0218 s⁻¹. Besides, the MIC90 is > 100 µM in [3], 73 µM (≈ 31.1 µg/mL) against Streptococcus pneumoniae and 95 µM (≈ 40.5 µg/mL) against Acinetobacter baumannii [5]. Besides, the MBC99.9 entry in the data set on Pseudomonas aeruginosa, in the data set on Klebsiella pneumoniae [4] and in the data set with Enterococcus faecalis was “inactive” each time. Besides, in data set [8], the Ka is 1.35e+07 M⁻¹ s⁻¹. Further, the MBC in the data set on Acinetobacter baumannii [6] was > 100 µM. In addition, the Activity result in the data set with Erythrocyte is reported as “Non-Toxic”. Moreover, the IC50 in data set [9] amounted to 260 nM. In [10], this compound returned a Kd of 190 nM.
Regarding `NC1CCN(Cc2ccc(CNC(=O)c3csc4nc[nH]c(=O)c34)cc2)CC1`, the Kdiss in data set [7] turned out to be 0.0117 s⁻¹. The Ka in [8] was 128000 M⁻¹ s⁻¹. In addition, the 50% inhibitory concentration (IC50) in data set [9] was determined as 840 nM. The compound further had a Kd in data set [10] of 10400 nM.

(Values after ChEMBL document CHEMBL4373727, “Thienopyrimidinone Derivatives That Inhibit Bacterial tRNA (Guanine37-N1)-Methyltransferase (TrmD) by Restructuring the Active Site with a Tyrosine-Flipping Mechanism” (J Med Chem, 2019).)
